Test results published in ChEMBL document CHEMBL5576140, “Computational Design of Pore-Forming Peptides with Potent Antimicrobial and Anticancer Activities” (J Med Chem, 2024).
Activity calls are given as the source filed them. No cut-off for these calls is given here.

Experiments:
[1] = Toxicity against reconstructed human skin model assessed as irritation at 50 uM incubated for 1 hr followed by compound washout measured after 42 hrs by MTT assay; format: tissue-based, Skin of body
How it was run: (§1)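 Reconstructed human epidermis with stratum corneum, per OECD TG 439 skin irritation guideline. Tissues exposed 1 h to peptide at 50 μM, then 42 h post-treatment incubation. Viability read by MTT. Controls were SDS and melittin.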

MCF7 [2] = assay: pH-dependent anticancer activity against human MCF7 cells in PBS medium at 10 uM incubated for 1 hr; format: functional, cell-based
How it was run: (§2)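 Cells cultured in RPMI, DMEM or PBS, each adjusted to pH 8, 7 or 6, plus one unadjusted (~7.6). Peptide at 10 μM for only 1 h, to limit pH drift from CO₂-bicarbonate buffering. Cell viability read. Controls were melittin, ampicillin and PBS. Two independent repetitions; effects analysed by ANOVA.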

Monocyte = assay: Cytotoxicity against human monocytes assessed as deleterious effect upto 50 uM by flow cytometry; format: toxicity, cell-based
How it was run: (§3)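 Whole blood from a healthy donor treated with peptides up to 50 μM; effect on B and T lymphocytes, granulocytes and monocytes assessed.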

Pseudomonas aeruginosa [3] = assay: Induction of outer membrane permeabilization in Pseudomonas aeruginosa PAO1 measured for 20 mins by NPN uptake assay; format: functional, organism-based
How it was run: (§4)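 Outer-membrane permeabilization of Gram-negative bacteria read as rise in fluorescence of the lipophilic dye NPN, which enters only when outer-membrane integrity is compromised. Peptides applied at their MIC against the respective strain; polymyxin B and levofloxacin as reference antibiotics. Triplicates.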

[4] = Stability in simulated pore POPC lipid bilayer membrane; format: physicochemical
How it was run: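 Coarse-grained MD with the "scaled" Martini force field, peptides in POPC membrane, 51 μs. Counts transmembrane peptides at 51 μs. Water beads within 2 nm vertically of membrane centre and peptide–peptide interaction energy averaged over 48–51 μs. Contacts (salt bridge or stacking) scored below 0.8 nm and called stable if present ≥50% of the time.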

Pseudomonas aeruginosa [5] = assay: Depolarization of cytoplasmic membrane in Pseudomonas aeruginosa PAO1 at MIC measured for 45 mins by DiSC3-(5) dye based assay; format: functional, organism-based
How it was run: (§5)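 Bacteria loaded with membrane-potential dye DiSC3-(5), then treated with peptide at its MIC for the respective strain; depolarization read as rise in dye fluorescence; polymyxin B and levofloxacin as reference antibiotics.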

Staphylococcus aureus = assay: Depolarization of cytoplasmic membrane in Staphylococcus aureus ATCC 12600 at MIC measured for 45 mins by DiSC3-(5) dye based assay; format: functional, organism-based; how it was run: as §5
HL-60 [6] = assay: pH-dependent anticancer activity against human HL-60 cells in RPMI medium at 10 uM incubated for 1 hr; format: functional, cell-based; how it was run: as §2
Acinetobacter baumannii [7] = assay: Depolarization of cytoplasmic membrane in Acinetobacter baumannii ATCC 19606 at MIC measured for 45 mins by DiSC3-(5) dye based assay; format: functional, organism-based; how it was run: as §5
HL-60 [8] = assay: pH-dependent anticancer activity against human HL-60 cells in DMEM medium at 10 uM incubated for 1 hr; format: functional, cell-based; how it was run: as §2
Acinetobacter baumannii [9] = assay: Induction of outer membrane permeabilization in Acinetobacter baumannii ATCC 19606 measured for 20 mins by NPN uptake assay; format: functional, organism-based
Klebsiella pneumoniae [10] = assay: Depolarization of cytoplasmic membrane in Klebsiella pneumoniae ATCC 13883 at MIC measured for 45 mins by DiSC3-(5) dye based assay; format: functional, organism-based; how it was run: as §5
MOLM-13 = assay: Anti-cancer activity against human MOLM-13 cells incubated for 24 hrs by WST assay; format: functional, cell-based; settings: MOLM-13, 24 h
Acinetobacter baumannii [11] = assay: Anti-infective activity against Acinetobacter baumannii ATCC 19606 infected in neutropenic CD-1 mouse deep thigh infection model assessed as reduction in bacterial load at 1.33 mg/kg, ip measured after 4 days; format: functional, organism-based; settings: time 4.0 day
How it was run: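 Neutropenic mice infected intramuscularly in right thigh with 10⁶ cells per mL A. baumannii ATCC 19606; single intraperitoneal peptide dose at 10× MIC; bacterial load determined 4 days after treatment (euthanized day 8); n = 6 per group from three inocula; one-way ANOVA with Dunnett's test versus untreated.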

MCF7 [12] = assay: Induction of apoptosis in human MCF7 cells in DMEM medium at pH 6 assessed as increase in cleaved capase-3 level at 10 uM; format: functional, cell-based
How it was run: (§6)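 MCF-7 cells treated with peptides at pH 6; apoptosis detected by immunoblotting for cleaved PARP and cleaved caspase-3.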

Escherichia coli [13] = assay: Induction of outer membrane permeabilization in Escherichia coli ATCC 11775 measured for 20 mins by NPN uptake assay; format: functional, organism-based
[14] = Toxicity against reconstructed human skin model assessed as tissue viability at 50 uM incubated for 1 hr followed by compound washout measured after 42 hrs by MTT assay; format: tissue-based, Skin of body; settings: read-out: Activity; how it was run: as §1
Enterococcus faecium = assay: Depolarization of cytoplasmic membrane in Enterococcus faecium ATCC 700221 at MIC measured for 45 mins by DiSC3-(5) dye based assay; format: functional, organism-based; how it was run: as §5
Escherichia coli [15] = assay: Depolarization of cytoplasmic membrane in Escherichia coli ATCC 11775 at MIC measured for 45 mins by DiSC3-(5) dye based assay; format: functional, organism-based; how it was run: as §5
[16] = Toxicity in neutropenic CD-1 mouse deep thigh infection model infected with Acinetobacter baumannii ATCC 19606 assessed as body weight change at 1.33 mg/kg, ip measured after 4 days; format: organism-based; settings: in vivo, 96 h, time 4 day
How it was run: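 Neutropenic mice infected intramuscularly in the right thigh with 10⁶ cells per mL of A. baumannii ATCC 19606. […] Body weight monitored for toxicity. Euthanasia 4 days post-infection (day 8). n = 6 per group, from three inocula.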

HL-60 [17] = assay: Anti-cancer activity against human HL-60 cells at 10 uM incubated for 30 mins; format: functional, cell-based
MCF7 [18] = assay: Induction of apoptosis in human MCF7 cells in DMEM medium at pH 6 assessed as increase in cleaved PARP level at 10 uM; format: functional, cell-based; how it was run: as §6
B cell = assay: Cytotoxicity against human B-lymphocytes assessed as deleterious effect upto 50 uM by flow cytometry; format: toxicity, cell-based; how it was run: as §3
Staphylococcus carnosus = assay: Antimicrobial activity against Staphylococcus carnosus CCM 4838T incubated for 24 hrs by broth microdilution assay; format: functional
MCF7 [19] = assay: pH-dependent anticancer activity against human MCF7 cells in RPMI medium at 10 uM incubated for 1 hr; format: functional, cell-based; how it was run: as §2
[20] = Anti-cancer activity against human NHDF cells incubated for 72 hrs by Cell Titer Glo assay; format: toxicity, cell-based
K562 [21] = assay: pH-dependent anticancer activity against human K562 cells in RPMI medium at 10 uM incubated for 1 hr; format: functional, cell-based; how it was run: as §2
HCT-116 [22] = assay: pH-dependent anticancer activity against human HCT-116 cells in DMEM medium at 10 uM incubated for 1 hr; format: functional, cell-based; how it was run: as §2
K562 [23] = assay: pH-dependent anticancer activity against human K562 cells in PBS medium at 10 uM incubated for 1 hr; format: functional, cell-based; how it was run: as §2
HL-60 [24] = assay: pH-dependent anticancer activity against human HL-60 cells in PBS medium at 10 uM incubated for 1 hr; format: functional, cell-based; how it was run: as §2
[25] = Anti-cancer activity against human MEC-1 cells incubated for 24 hrs by WST assay; format: functional, cell-based; settings: MEC1, 24 h
MCF7 [26] = assay: pH-dependent anticancer activity against human MCF7 cells in DMEM medium at 10 uM incubated for 1 hr; format: functional, cell-based; how it was run: as §2
HCT-116 [27] = assay: pH-dependent anticancer activity against human HCT-116 cells in PBS medium at 10 uM incubated for 1 hr; format: functional, cell-based; how it was run: as §2
K562 [28] = assay: pH-dependent anticancer activity against human K562 cells in DMEM medium at 10 uM incubated for 1 hr; format: functional, cell-based; how it was run: as §2
[29] = Cytotoxicity against human granulocytes assessed as deleterious effect upto 50 uM by flow cytometry; format: toxicity, cell-based; settings: granulocyte; how it was run: as §3
Klebsiella pneumoniae [30] = assay: Induction of outer membrane permeabilization in Klebsiella pneumoniae ATCC 13883 measured for 20 mins by NPN uptake assay; format: functional, organism-based; how it was run: as §4
SUD4 = assay: Anti-cancer activity against human SU-DHL-4 cells incubated for 24 hrs by WST assay; format: functional, cell-based; settings: SU-DHL-4, 24 h
T-cell line = assay: Cytotoxicity against human T-lymphocytes assessed as deleterious effect upto 50 uM by flow cytometry; format: toxicity, cell-based; how it was run: as §3
HCT-116 [31] = assay: pH-dependent anticancer activity against human HCT-116 cells in RPMI medium at 10 uM incubated for 1 hr; format: functional, cell-based; how it was run: as §2

Stability [4]: Stable
IC50 (MOLM-13): 1000 nM
MIC (Staphylococcus carnosus): > 50 µM
Substance: H-HHHHLKKILKKLFQFINQLDNQLQDIHHHH-OH
Activity [1]: Non-Toxic
Activity (MCF7 [2]): Active
Activity (Monocyte): Non-Toxic
Activity (Pseudomonas aeruginosa [3]): Active
Activity (Pseudomonas aeruginosa [5]): Active
Activity (Staphylococcus aureus): Active
Activity (HL-60 [6]): Active
Activity (Acinetobacter baumannii [7]): Active
Activity (HL-60 [8]): Active
Activity (Acinetobacter baumannii [9]): inactive
Activity (Klebsiella pneumoniae [10]): Active
Activity (Acinetobacter baumannii [11]): inactive
Activity (MCF7 [12]): Active
Activity (Escherichia coli [13]): Active
viability at 1 h, 50 µM [14]: 100%
Activity (Enterococcus faecium): Active
Activity (Escherichia coli [15]): Active
Activity [16]: Non-Toxic
Activity (HL-60 [17]): Active
Activity (MCF7 [18]): Active
Activity (B cell): Non-Toxic
Activity (MCF7 [19]): Active
IC50 at 72 h [20]: > 200000 nM
Activity (K562 [21]): Active
Activity (HCT-116 [22]): Active
Activity (K562 [23]): Active
Activity (HL-60 [24]): Active
IC50 [25]: 1000 nM
Activity (MCF7 [26]): Active
Activity (HCT-116 [27]): Active
Activity (K562 [28]): Active
Activity [29]: Non-Toxic
Activity (Klebsiella pneumoniae [30]): Active
IC50 (SUD4): 1000 nM
Activity (T-cell line): Non-Toxic
Activity (HCT-116 [31]): Active
